# Compound activity from PubChem BioAssay.
# LMPTP block: LMPTP (human) inhibition; P24666; recombinant LMPTP-A, OMFP fluorogenic substrate, fluorescence intensity; inhibition, % at 20 µM; 360,000 tested, 0.22% active; AID 651560;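 active = compounds that cut the enzyme signal by at least half of the control window in the single-dose screen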;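 also: plate controls were DMSO wells with enzyme plus substrate for no effect and substrate without enzyme for full effect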
# Target sequence (P24666 whole entry, looked up): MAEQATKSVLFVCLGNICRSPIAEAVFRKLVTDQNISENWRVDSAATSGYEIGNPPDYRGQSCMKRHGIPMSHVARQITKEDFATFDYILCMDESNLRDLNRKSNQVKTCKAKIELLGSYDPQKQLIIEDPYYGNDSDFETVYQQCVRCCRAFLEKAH
#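 Test system: LMPTP-A phosphatase enzyme; input: 0.625 nM LMPTP-A final; reagent: OMFP substrate, 400 µM final; compound dosing: 20 µM single dose, 3% DMSO; incubation: 50 min dark incubation at room temperature; measured by: endpoint fluorescence intensity from OMFP dephosphorylation; measure: % inhibition relative to no-enzyme and uninhibited control wells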
# DNMT1 inh: blocks human DNA methyltransferase DNMT1 | AID 588458 | DNMT1 molecular beacon, Hinp1I cleavage, fluorescence | inhibition (reported as % activation of signal), % at 10 µM | P26358 | 360,000 tested, 0.83% active; in the data active = inhibition above about 50%
# Scp-1 inhibitor: inhibitors of human Scp-1 phosphatase. Recombinant Scp1, phosphopeptide, malachite green phosphate absorbance. inhibition, % at 20 µM. AID 493091. Q9GZU7. 340,000 tested, 0.88% active;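 active = inhibition above about 50% at 20 µM, limit read from the data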;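 also: plate controls were DMSO wells with enzyme for no effect and wells lacking enzyme for full effect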
# Target sequence (Q9GZU7 76-261 limits assumed): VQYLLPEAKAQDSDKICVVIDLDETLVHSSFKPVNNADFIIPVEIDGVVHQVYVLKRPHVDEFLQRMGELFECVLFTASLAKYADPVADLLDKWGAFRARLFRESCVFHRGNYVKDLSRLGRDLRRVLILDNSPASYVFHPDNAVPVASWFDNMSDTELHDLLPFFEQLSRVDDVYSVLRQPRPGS
#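 Times: enzyme reaction 45 min at room temperature, colour 5 min, stabilisation 30 min. Material: SCP-1 catalytic fragment, aa 76-261. Medium: Acidic Tris acetate buffer with magnesium and detergent. Signal: colorimetric free-phosphate detection, absorbance 630 nm. Read-out basis: % inhibition of SCP-1 phosphate liberation. Reagent: Phosphorylated 17-residue peptide substrate.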
# STEP inh: inhibitors of human striatal-enriched phosphatase STEP; recombinant STEP, OMFP fluorogenic substrate, fluorescence; P54829; 360,000 tested, 0.25% active; inhibition, % at 20 µM; AID 588621;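 active = inhibition at 20 µM, scaled per plate between control wells, above about 37%, limit read from the data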;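 also: 0% = DMSO with enzyme and substrate and 100% = substrate only without enzyme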
#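 medium = Bis-Tris buffer pH 6.0, 2.5 mM DTT, 0.005% Tween 20 | test system = STEP (striatal-enriched tyrosine phosphatase) enzyme, cell-free | measure = normalized % inhibition | compound dosing = 20 µM, 1% DMSO | also added = 25 µM OMFP | schedule = reaction 20 min, ambient temperature | measured by = fluorescence read at 480 nm ex / 540 nm em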
# Rpn11 inh: Rpn11 (human) deubiquitinase inhibition; human 26S proteasome, Ub4-pepOG fluorescence polarization; 20S core pre-blocked with epoxomicin; inhibition, % at 20 µM; 360,000 tested, 0.59% active; AID 588493;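 active = inhibition at 20 µM, scaled to each plate's controls, above about 33%, limit read from the data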
# Target sequence (O00487 whole entry, looked up): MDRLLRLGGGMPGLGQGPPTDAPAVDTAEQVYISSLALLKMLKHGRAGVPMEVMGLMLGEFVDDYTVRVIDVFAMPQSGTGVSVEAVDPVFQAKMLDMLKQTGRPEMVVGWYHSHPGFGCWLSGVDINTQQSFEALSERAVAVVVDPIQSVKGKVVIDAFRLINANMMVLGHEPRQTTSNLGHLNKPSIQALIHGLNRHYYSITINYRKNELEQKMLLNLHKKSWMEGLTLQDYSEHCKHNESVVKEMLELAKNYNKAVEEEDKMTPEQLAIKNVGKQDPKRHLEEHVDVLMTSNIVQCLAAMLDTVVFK
# Rpn11 inh conf: Rpn11 inhibition confirmation, single concentration. AID 602318. purified human 26S proteasome, Ub4-pepOG fluorescence polarization; proteasome pretreated with epoxomicin. 1,900 tested, 29% active. inhibition, % at 20 µM. shares compounds with Rpn11 inh
# MMP-2 counter: counter-screen for RPN11 inhibitors: inhibition of human MMP-2 | shares compounds with Rpn11 inh | recombinant MMP-2, FRET peptide cleavage fluorescence | inhibition, % at 20 µM | 1,900 tested, 4% active;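 also: human MMP-2 activated beforehand with APMA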
# Thrombin FP: counter-screen for RPN11 inhibitors: inhibition of bovine thrombin; shares compounds with Rpn11 inh; bovine thrombin cleavage of Ub4-pepOG, fluorescence polarization; inhibition, % at 20 µM; 1,900 tested, 13% active;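 active = mean inhibition at least 40% at 20 µM, or signal 3 deviations below plate average, so some actives read negative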;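 also: plate controls were thrombin with DMSO for no effect and buffer wells lacking thrombin for full effect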
# Active calls of the source: *; / = no result shown. This is a sample that favours compounds with a hit; in the whole collection about 2% have one here. Rule as the data show it, unless noted: active = inhibition above about 40%; inactive = the rest.
SMILES,LMPTP block,DNMT1 inh,Scp-1 inhibitor,STEP inh,Rpn11 inh,Rpn11 inh conf,MMP-2 counter,Thrombin FP
Cc1ccc2nc(-c3ccc(NC(=O)c4ccco4)cc3)[nH]c2c1,6.1,-6.0,-0.3,4.6,67.1*,8.5,-95.9,-8.4
C=CCn1c(SCCN2CCOCC2)nc2c1c(=O)[nH]c(=O)n2C,-2.1,2.1,-4.2,2.2,-5.3,/,/,/
Cc1ccc(N(C(=O)CNC(=O)c2ccco2)C(C(=O)NC2CCCC2)c2cccnc2)cc1F (stereo unspecified),-0.5,1.1,-9.8,-3.7,2.6,/,/,/
CN(C)S(=O)(=O)c1cccc(-c2nn(-c3ccccc3)cc2/C=C2\SC(=S)NC2=O)c1,-1.1,20.6,-10.4,3.1,86.5*,35.2,11.3,18.8
CCc1nnc(NC(=O)CCN2C(=O)/C(=C/c3cc(OC)c(OC)c(OC)c3)SC2=S)s1,-1.6,17.7,-3.8,-1.6,48.2*,23.2,-40.6,42.4*
COc1ccc(-c2noc(CCC(=O)Nc3cccc(C(=O)NC4CC4)c3)n2)cc1OC,-0.3,-2.7,/,-2.3,1.2,/,/,/
CCN(CC)C(=O)COC(=O)c1cc(-c2ccc(OC)cc2)nc2ccccc12,1.1,-1.9,6.7,3.2,-3.0,/,/,/
CCOCCCNc1nc2c(C)cccn2c(=O)c1/C=C1\SC(=S)N(CC(C)C)C1=O,-0.8,10.2,2.8,-14.5,74.9*,91.0*,60.1*,72.1*
COc1ccc(CN(C)C(=O)/C=C/[C@H]2O[C@@H](n3cc(C)c(=O)[nH]c3=O)C[C@@H]2O)cc1OC,0.2,6.8,/,-4.4,-7.1,/,/,/
CN(C)c1ccc(/C=C2/C=C(c3ccc4c(c3)CCCC4)OC2=O)cc1,8.4,1.0,-5.4,7.6,68.6*,-5.9,-49.8,-14.2
C=CCn1sc(=N)c(C#N)c1N,-0.5,-8.9,-3.7,2.3,59.6*,2.5,15.7,-1.6
CCOc1ccc(-c2nn(-c3ccccc3)cc2/C=C2\SC(=S)N(C3CCS(=O)(=O)C3)C2=O)cc1 (stereo unspecified),0.5,-0.2,-7.3,-3.0,-50.2,/,/,/
O=C(NNC(=O)c1cccs1)c1ccc(Cl)c(S(=O)(=O)N2CCCC2)c1,-0.7,-4.6,-0.7,-2.0,-1.3,/,/,/
Cc1cc2c(=O)n(Cc3ccco3)c(SCC(=O)c3ccc(Cl)s3)nc2s1,3.6,-4.9,-12.8,2.8,40.3*,-10.1,-45.5,-6.0
Cc1ccc(CNC(=O)Cn2nnc(C(=O)Nc3cccc(C)c3C)c2N)cc1,1.5,5.2,-8.2,-3.7,5.5,/,/,/
COc1cc(/C=C2\SC(=S)N(Nc3ccccc3)C2=O)ccc1O,4.5,-21.9,-7.9,-7.0,111.9*,72.1*,5.9,101.2*
Cc1cc(C)c2cc3c(N)c(C(=O)Nc4c(C)[nH]c(=O)[nH]c4=O)sc3nc2c1,1.9,-1.8,2.4,-1.3,46.0*,121.7*,-29.1,13.5
Cc1ccc(C(=O)Nc2ccc(Nc3ccccc3)cc2)cc1C,3.0,-24.8,-24.0,1.1,7.7,/,/,/
CCCn1c(=O)c2sccc2n2c(CCCC(=O)NCc3cccnc3)nnc12,-0.7,1.2,-6.2,-3.1,-7.5,/,/,/
CN(C)c1ccc(/C=C(\C#N)C(=O)OCC(=O)N(C)C2CCS(=O)(=O)C2)cc1 (stereo unspecified),4.4,4.2,-3.9,2.7,78.2*,61.0*,-4.8,56.4*
Cc1cc(NCCCCCCCNc2cc(C)nc3cc([N+](=O)[O-])ccc23)c2ccc([N+](=O)[O-])cc2n1,91.0*,40.2,31.9,17.8,95.2*,85.4*,75.7*,11.1
Cc1cc(/C=N/NC(=O)C(O)(c2ccccc2)c2ccccc2)c(C)n1-c1ccc(C(=O)O)cc1,-0.2,11.5,12.3,0.5,14.8,/,/,/
O=C(Nc1sc2c(c1C(=O)O)CCCCC2)c1ccccc1,-0.8,-2.0,-5.5,3.8,1.7,/,/,/
O=C(Nc1nc(-c2ccc(F)c(F)c2)cs1)Nc1ccc(F)cc1F,2.1,48.2,5.8,0.3,56.5*,78.8*,-36.9,-13.1
CN1CCN(C(=O)CN(c2ccccc2)S(=O)(=O)N(C)C)CC1,/,/,-6.4,/,/,/,/,/
SMILES,LMPTP block,DNMT1 inh,Scp-1 inhibitor,STEP inh,Rpn11 inh,Rpn11 inh conf,MMP-2 counter,Thrombin FP
CCn1nc(CC(=O)O)c2ccccc2c1=O,-1.1,-1.5,-6.9,6.1,47.3*,-0.7,-32.9,-11.7
COc1ccccc1NC(=O)Nc1nc(CC(=O)Nc2cc(F)ccc2F)cs1,3.4,-13.8,1.6,-1.5,45.9*,10.6,-10.4,-13.9
CC1(C(=O)NS(=O)(=O)C2CC2)CCN(C(=O)c2ccccc2F)C1 (stereo unspecified),3.6,-3.5,/,-3.7,1.0,/,/,/
CCOc1ccc(Br)cc1C(=O)N/N=C/c1ccccn1,-1.1,1.2,-6.0,-1.7,-8.5,/,/,/
COc1cc(N)c(C(=O)c2nccc3cc(OC)c(OC)cc23)cc1OC,-1.6,-2.8,-5.2,3.7,1.4,/,/,/
Nc1c(-c2ccccc2)c(CSc2nc3ccccc3[nH]2)nn1-c1ccc(C(=O)O)cc1,0.1,14.9,8.7,0.7,-10.9,/,/,/
COc1ccccc1C(CNC(=O)C1CC(=O)N(Cc2ccc(C)cc2)C1)N1CCCC1 (stereo unspecified),-12.7,-16.1,-4.7,-1.2,1.4,/,/,/
CSc1nc2nccc(-c3ccc(-c4ccccc4)cc3)n2n1,8.5,-3.6,46.4,0.2,60.0*,1.2,32.5,-6.2
COc1cc(/C=C2\SC(=S)N(Nc3ncc(C(F)(F)F)cc3Cl)C2=O)ccc1O,6.6,-29.5,-13.9,-4.8,71.8*,75.2*,-19.5,75.4*
COc1cc(/C=N/N2CCN(Cc3ccccc3)CC2)cc(OC)c1OC(C)=O,2.9,-0.2,-2.8,-2.3,3.1,/,/,/
CCCCc1ccc(-c2csc(/C(C#N)=C\c3ccco3)n2)cc1,2.2,8.5,-1.3,1.2,40.8*,6.5,-5.1,0.8
COc1ccc(C(C(=O)NC2CCCC2)N(C(=O)c2csnn2)C2CCCC2)cc1 (stereo unspecified),-1.2,0.4,0.9,-1.3,8.2,/,/,/
CCOc1cc(/C=C2\SC(=O)N=C2N)ccc1O,-0.3,0.9,-8.2,1.5,50.8*,21.8,1.9,1.4
COc1ccc(COC(=O)c2sc3nc4n(c(=O)c3c2C)CCC4)cc1,2.3,-7.8,-3.5,1.8,0.6,/,/,/
O=C(Nc1ccc(C2=NCCN2)cc1)c1ccc(C(=O)Nc2ccc(C3=NCCN3)cc2)c(Cl)c1,59.3*,-29.1,-17.5,2.8,89.7*,69.5*,47.1*,9.7
COc1ccc(/C=C2\SC(=S)N(C(C(=O)O)c3ccccc3)C2=O)c(OC)c1 (stereo unspecified),-0.5,3.2,-9.4,-1.0,40.6*,17.6,-23.8,20.6
